ChEMBL document CHEMBL1671763, “Nasal carriage of methicillin-resistant and methicillin-sensitive strains of Staphylococcus sciuri in the Indonesian population” (2010)

Assays:
Format in all cases: functional
[1] = system: Mammaliicoccus sciuri; experiment: Antimicrobial activity against mecA-deficient Staphylococcus sciuri harboring staphylococcus aureus mecA gene assessed as resistant isolates
Summary of the method: (§1)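 Nasal S. sciuri isolates from the Indonesian population, grouped by presence of the S. aureus mecA and S. sciuri mecA genes. Susceptibility to the additional antibiotics was tested on the automated Vitek 2 system (AST-P549 card), and the number of resistant isolates in each group was counted.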

[2] = system: Mammaliicoccus sciuri; experiment: Antimicrobial activity against mecA-positive Staphylococcus sciuri assessed as resistant isolates; summary of the method: as §1
[3] = system: Mammaliicoccus sciuri; experiment: Antimicrobial activity against mecA-deficient Staphylococcus sciuri assessed as resistant isolates; summary of the method: as §1
[4] = system: Mammaliicoccus sciuri; experiment: Antimicrobial activity against mecA-positive Staphylococcus sciuri harboring staphylococcus aureus mecA gene assessed as resistant isolates; summary of the method: as §1

Compound | Activity [1] | Activity [2] | Activity [3] | Activity [4]
CC[C@H]1OC(=O)[C@H](C)[C@@H](O[C@H]2C[C@@](C)(OC)[C@@H](O)[C@H](C)O2)[C@H](C)[C@@H](O[C@@H]2O[C@H](C)C[C@H](N(C)C)[C@H]2O)[C@](C)(O)C[C@@H](C)C(=O)[C@H](C)[C@@H](O)[C@]1(C)O [ERYTHROMYCIN] | 33.3% | 0% | 0% | 23.1%
CC(=O)O[C@H]1C[C@@]2(C)[C@@H](C[C@@H](O)[C@H]3[C@@]4(C)CC[C@@H](O)[C@@H](C)[C@@H]4CC[C@@]32C)/C1=C(\CCC=C(C)C)C(=O)O [FUSIDIC ACID] | 44.4% | 60% | 55.6% | 69.2%
CCn1cc(C(=O)O)c(=O)c2cc(F)c(N3CCNCC3)cc21 [NORFLOXACIN] | 66.7% | 0% | 0% | 15.4%
CO[C@H]1/C=C/O[C@@]2(C)Oc3c(C)c(O)c4c(O)c(c(/C=N/N5CCN(C)CC5)c(O)c4c3C2=O)NC(=O)/C(C)=C\C=C\[C@H](C)[C@H](O)[C@@H](C)[C@@H](O)[C@@H](C)[C@H](OC(C)=O)[C@@H]1C [RIFAMPIN] | 11.1% | 0% | 0% | 15.4%
CN(C)[C@@H]1C(O)=C(C(N)=O)C(=O)[C@@]2(O)C(O)=C3C(=O)c4c(O)cccc4[C@@](C)(O)[C@H]3C[C@@H]12 [TETRACYCLINE] | 77.8% | 5% | 11.1% | 46.2%
CN[C@H](CC(C)C)C(=O)N[C@H]1C(=O)N[C@@H](CC(N)=O)C(=O)N[C@H]2C(=O)N[C@H]3C(=O)N[C@H](C(=O)N[C@H](C(=O)O)c4cc(O)cc(O)c4-c4cc3ccc4O)[C@H](O)c3ccc(c(Cl)c3)Oc3cc2cc(c3O[C@@H]2O[C@H](CO)[C@@H](O)[C@H](O)[C@H]2O[C@H]2C[C@](C)(N)[C@H](O)[C@H](C)O2)Oc2ccc(cc2Cl)[C@H]1O [VANCOMYCIN] | 0% | 0% | 0% | 0%
GENTAMICIN | 55.5% | 0% | 0% | 38.5%
